Where two headings read alike, the source gives them in different places.

This is an account of results in PMC2962933 (Biochemistry, 2010).

Data set [1] has as its target K431A mutant of Trypanosoma cruzi S-adenosylhomocysteine hydrolase (TcK431A) (Trypanosoma cruzi). The data set can be described thus: SEC.
Data set [2] concerns the target T1, HsY430A mutant of Hs-SAHH (Homo sapiens, UniProt P23526, Y430A).
T1 sequence (P23526 1-432 Y430A): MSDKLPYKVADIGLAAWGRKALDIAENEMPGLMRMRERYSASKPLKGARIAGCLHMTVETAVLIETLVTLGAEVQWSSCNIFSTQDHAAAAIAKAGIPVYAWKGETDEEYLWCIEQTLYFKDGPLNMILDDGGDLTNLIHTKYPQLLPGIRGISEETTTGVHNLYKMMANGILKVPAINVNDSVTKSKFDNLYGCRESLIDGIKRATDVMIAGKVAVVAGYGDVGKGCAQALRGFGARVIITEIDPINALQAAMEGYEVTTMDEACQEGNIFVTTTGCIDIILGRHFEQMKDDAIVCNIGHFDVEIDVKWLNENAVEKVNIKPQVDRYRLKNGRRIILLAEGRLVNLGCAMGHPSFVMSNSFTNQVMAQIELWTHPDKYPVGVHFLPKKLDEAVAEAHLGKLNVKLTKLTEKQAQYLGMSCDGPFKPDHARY
The data set can be described thus: cofactor content of isolated and reconstituted mutant enzyme. It is filed as binding.

The test system of data set [3] is TcK431A mutant of Tc-SAHH. The data set can be described thus: cofactor content of isolated and reconstituted mutant enzyme. It is filed as binding, Trypanosoma cruzi. The gist of the method: (§1)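 Apo-enzyme preparation: mutants expressed in E. coli were precipitated three times with 80% (v/v) acid ammonium sulfate plus 2–5 mM DTT (pH 2.92, 3.12, then 7.2). Pellets were redissolved in 50 mM phosphate pH 7.2 with 1 mM EDTA. Apo protein (10 mg/mL) was incubated with 1 mM NAD+ or NADH for 12 h at 4 °C, then purified by Superdex 200 gel filtration.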

Data set [4] has as its system TcY435A mutant of Tc-SAHH. The description is as above. It is filed as binding, Trypanosoma cruzi. The gist of the method: as §1
Data set [5] has as its system Hs-SAHH. To be noted: cited from earlier work.
Data set [6] concerns Tc-SAHH. To be noted: cited from earlier work.
The target of data set [7] is Hs-SAHH. To be noted: 23 °C, pH 7.4, cited from earlier work.
Data set [8] deals with Tc-SAHH. To be noted: 23 °C, pH 7.4, cited from earlier work.
Data set [9] has as its target T1, HsY430A mutant of Hs-SAHH. The data set can be described thus: dissociation of NAD^+. It is filed as binding.
The test system of data set [10] is TcY435A mutant of Tc-SAHH. Briefly: dissociation of NAD^+. It is filed as binding, Trypanosoma cruzi.
Data set [11] addresses TcY435A mutant of Tc-SAHH. The data set can be described thus: association kinetics of NAD^+ with apo-enzyme. It is filed as binding, Trypanosoma cruzi. To be noted: 23 °C, pH 7.4.
The target of data set [12] is T1, HsY430A mutant of Hs-SAHH. The data set can be described thus: association kinetics of NAD^+ with apo-enzyme. It is filed as binding.
Data set [13] addresses Y435A mutant of Trypanosoma cruzi S-adenosylhomocysteine hydrolase (TcY435A) (Trypanosoma cruzi). The data set can be described thus: SEC.
The data set “SEC” concerns the molecule itself. Briefly: SEC.
Setting [14] is: enzyme as isolated from the expression system, fluorescence.
Setting [15] is: enzyme as isolated from the expression system, HPLC.
The mark [16] stands for this setting: Table 2 (23 °C, pH 7.4), value is 10^6 x koff.
Where [17] appears, read: binding to non-functional sites of apo-SAHH.
Where [18] appears, read: read-out: Kf, binding to fully functional sites of holo-SAHH.
Setting [19] is: read-out: Ko, binding to fully functional sites of apo-SAHH.

“K431A mutant of Trypanosoma cruzi S-adenosylhomocysteine hydrolase (TcK431A) (enzyme)”: the stoichiometry N in data set [1] was 4.
On to `NC(=O)C1=CN([C@@H]2O[C@H](COP(=O)(O)OP(=O)(O)OC[C@H]3O[C@@H](n4cnc5c(N)ncnc54)[C@H](O)[C@@H]3O)[C@@H](O)[C@H]2O)C=CC1` [NADH, β-nicotinamide adenine dinucleotide, reduced form], for which the “occupancy after reconstitution of apo-enzyme with NADH” value is reported as 94 ± 1% in data set [2] (1 mM NADH, 12 h, 4 °C, fluorescence); “no detectable occupancy” in data set [3] (attempted reconstitution); “no detectable occupancy” in data set [4] (attempted reconstitution). The “active-site occupancy by NADH” value in data set [2] (setting [14]) is on record as 86 ± 5%; in [3] (setting [14]), 1.30 ± 0.03%; in [4] (setting [14]), 90 ± 1%.
Regarding `NC(=O)C1=CN([C@@H]2O[C@H](COP(=O)(O)OP(=O)(O)OC[C@H]3O[C@@H](n4cnc5c(N)ncnc54)[C@H](O)[C@@H]3O)[C@@H](O)[C@H]2O)C=CC1` [NAD^+, β-nicotinamide adenine dinucleotide], the “active-site occupancy by NAD^+” value in [2] (setting [15]) worked out at 30 ± 5%; in [4] (setting [15]), 18 ± 1%. The koff in the data set on Hs-SAHH [5] (30 °C, pH 7.4, wild-type enzyme) was 1.9 ± 0.3 × 10^−5 s^−1; with Tc-SAHH [6] (24 °C, pH 7.4, wild-type enzyme) it was 1.1 ± 0.2 × 10^−4 s^−1; in [9] (30 °C, pH 7.4), 4.2 ± 0.1 × 10^−4 s^−1; in [10] (24 °C, pH 7.4), 2.8 ± 0.2 × 10^−2 s^−1. Further, the “10^6koff” value was 19 ± 3 s^−1 in the data set on Hs-SAHH [5] (setting [16]), 110 ± 20 s^−1 in the data set on Tc-SAHH [6] (setting [16]) and 420 ± 10 s^−1 in data set [9] (setting [16]). The Ka at Hs-SAHH [7] (setting [17]) is 19 ± 8 µM; on Tc-SAHH [8] (setting [17]), 3.8 ± 0.6 µM; in [11] (setting [17]) it was 0.39 ± 0.04 mM; in data set [12] (23 °C, pH 7.4, binding to non-functional sites of apo-SAHH), 17 ± 2 µM. The “Kd, koff/(ka/Ka)” value was 0.007 ± 0.003 µM at Hs-SAHH [7]; 0.069 ± 0.018 µM at Tc-SAHH [8]; 1000 ± 300 µM in [11]; 0.75 ± 0.095 µM in data set [12] (23 °C, pH 7.4). Also, the “10^−3kon” value in the data set on Hs-SAHH [7] (value is 10^−3 x kon) is on record as 1.9 ± 0.04 M^−1s^−1; with Tc-SAHH [8] (value is 10^−3 x kon), 0.68 ± 0.02 M^−1s^−1; in data set [12] (23 °C, pH 7.4, value is 10^−3 x kon) it was 0.54 ± 0.04 M^−1s^−1. The Kd on Hs-SAHH [7] (read-out: Kd, koff/kon) was 0.01 ± 0.002 µM; at Hs-SAHH [7] (setting [18]), 1.4 ± 0.3 µM; on Hs-SAHH [7] (setting [19]), 33 ± 4 µM; on Tc-SAHH [8] (read-out: Kd, koff/kon) it was 0.161 ± 0.03 µM; at Tc-SAHH [8] (setting [18]), 1.8 ± 0.4 µM; at Tc-SAHH [8] (setting [19]), 38 ± 9 µM. The Kd is 1600 ± 200 µM in data set [11] (read-out: Kd, koff/kon); 200 ± 30 µM in data set [11] (setting [18]); 2600 ± 1000 µM in data set [11] (setting [19]); 0.784 ± 0.064 µM in [12] (read-out: Kd, koff/kon, 23 °C, pH 7.4); 2 ± 0.3 µM in data set [12] (read-out: Kf, 23 °C, pH 7.4, binding to fully functional sites of holo-SAHH); 432 ± 93 µM in [12] (read-out: Ko, 23 °C, pH 7.4, binding to fully functional sites of apo-SAHH). The “occupancy after reconstitution of apo-enzyme with NAD^+” value in [3] (attempted reconstitution) and in data set [4] (attempted reconstitution) was “no detectable occupancy” each time. The “10^3koff” value in data set [10] (Table 2 (23 °C, pH 7.4), value is 10^3 x koff) is given as 28 ± 2 s^−1. This molecule gave an on-rate constant (kon) in data set [11] of 18 ± 2 M⁻¹ s⁻¹. Moreover, the ka/Ka in data set [11] (binding and transformation of apo-sites to holo-sites) amounted to 29 ± 9 M⁻¹ s⁻¹. The ka in data set [11] (transformation of non-functional apo-sites to functional holo-sites) was found to be 11 ± 0.4 s⁻¹. In data set [12] (23 °C, pH 7.4, fast-binding sites), the “n (Hill coefficient for Ko)” value came to 0.9 ± 0.1. The “decrease of the on-rate, mutant vs wild type” value in data set [12] (HsY430A vs Hs-SAHH) was determined as 4 fold.
Regarding “Y435A mutant of Trypanosoma cruzi S-adenosylhomocysteine hydrolase (TcY435A) (enzyme)”, in [13], the stoichiometry N was 4.

B1: Y430A mutant of human S-adenosylhomocysteine hydrolase (HsY430A) (enzyme)
chain: MSDKLPYKVADIGLAAWGRKALDIAENEMPGLMRMRERYSASKPLKGARIAGCLHMTVETAVLIETLVTLGAEVQWSSCNIFSTQDHAAAAIAKAGIPVYAWKGETDEEYLWCIEQTLYFKDGPLNMILDDGGDLTNLIHTKYPQLLPGIRGISEETTTGVHNLYKMMANGILKVPAINVNDSVTKSKFDNLYGCRESLIDGIKRATDVMIAGKVAVVAGYGDVGKGCAQALRGFGARVIITEIDPINALQAAMEGYEVTTMDEACQEGNIFVTTTGCIDIILGRHFEQMKDDAIVCNIGHFDVEIDVKWLNENAVEKVNIKPQVDRYRLKNGRRIILLAEGRLVNLGCAMGHPSFVMSNSFTNQVMAQIELWTHPDKYPVGVHFLPKKLDEAVAEAHLGKLNVKLTKLTEKQAQYLGMSCDGPFKPDHARY
As to B1, the “stoichiometry N” value in “SEC” was 4.
